The values below come from ChEMBL document CHEMBL1782035, “Synthesis and SAR of piperazine amides as novel c-jun N-terminal kinase (JNK) inhibitors” (Bioorg Med Chem Lett, 2009).

The target in assay [1] is Mitogen-activated protein kinase 10 (Homo sapiens, UniProt P53779). The experiment in a line: Inhibition of JNK3 using biotinylated ATF2 and ATP substrates by HTRF assay. The procedure, abridged: (§1)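 HTRF kinase assay with final JNK1 at 0.1 nM or JNK3 at 0.3 nM, biotinylated ATF-2 at 0.4 nM and ATP at 1 μM. Phospho-Thr71-ATF-2 product was detected with a Europium-cryptate anti-phospho-Thr71-ATF-2 antibody and a streptavidin-allophycocyanin-XL acceptor. 10-point dose-response curves were run in duplicate, and IC50 was obtained from a four-parameter logistic fit.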
In general terms: TR-FRET usually uses a lanthanide donor and a delayed reading to cut background.

Assay [2] has as its target Mitogen-activated protein kinase 8 (Homo sapiens, UniProt P45983). Description: Inhibition of JNK1 using biotinylated ATF2 and ATP substrates by HTRF assay. A digest of the protocol:
as §1

Assay [3] is described as follows: Inhibition of p38.
Assay [4] is described as follows: Inhibition of JNK-mediated c-jun phosphorylation in rat INS-1 cells by ELISA incubated for 3 hrs at 37 degC. In kind it is cell-based. Particulars: INS1, 3 h. The procedure, abridged:
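INS-1 β-pancreatic cells seeded at 3.5 × 10^4 cells/well in RPMI 1640 with 10% FBS, cultured overnight at 37 °C, 5% CO2. Cells exposed 3 h to 4 mM streptozoicin plus inhibitor (DMSO) in a 10-point dilution spanning four logs, then lysed. Phospho-c-jun captured overnight at 4 °C by sandwich ELISA, TMB read at 450 nm; EC50 from four-parameter logistic.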
(In general: An ELISA detects its analyte on a solid surface through an enzyme-linked reagent.)

pIC50: −log10 of the molar value. Calls of active or inactive are those of the source. No cut-off for these calls is given here.

Sequence of Mitogen-activated protein kinase 10 (P53779 whole entry): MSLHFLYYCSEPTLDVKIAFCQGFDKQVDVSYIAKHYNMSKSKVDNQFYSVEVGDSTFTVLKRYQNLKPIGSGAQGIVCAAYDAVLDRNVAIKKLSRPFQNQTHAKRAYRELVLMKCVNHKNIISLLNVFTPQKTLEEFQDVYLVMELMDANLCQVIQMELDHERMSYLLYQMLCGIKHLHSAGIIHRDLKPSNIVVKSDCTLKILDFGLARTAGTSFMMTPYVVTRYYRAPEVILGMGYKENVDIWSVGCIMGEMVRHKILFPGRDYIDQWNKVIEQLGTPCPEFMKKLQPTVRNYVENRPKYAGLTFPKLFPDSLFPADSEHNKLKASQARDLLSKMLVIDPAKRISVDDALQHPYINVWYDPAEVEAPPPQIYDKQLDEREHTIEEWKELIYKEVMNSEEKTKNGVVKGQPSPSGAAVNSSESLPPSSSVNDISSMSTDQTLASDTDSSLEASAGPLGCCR
Sequence of Mitogen-activated protein kinase 8 (P45983 whole entry): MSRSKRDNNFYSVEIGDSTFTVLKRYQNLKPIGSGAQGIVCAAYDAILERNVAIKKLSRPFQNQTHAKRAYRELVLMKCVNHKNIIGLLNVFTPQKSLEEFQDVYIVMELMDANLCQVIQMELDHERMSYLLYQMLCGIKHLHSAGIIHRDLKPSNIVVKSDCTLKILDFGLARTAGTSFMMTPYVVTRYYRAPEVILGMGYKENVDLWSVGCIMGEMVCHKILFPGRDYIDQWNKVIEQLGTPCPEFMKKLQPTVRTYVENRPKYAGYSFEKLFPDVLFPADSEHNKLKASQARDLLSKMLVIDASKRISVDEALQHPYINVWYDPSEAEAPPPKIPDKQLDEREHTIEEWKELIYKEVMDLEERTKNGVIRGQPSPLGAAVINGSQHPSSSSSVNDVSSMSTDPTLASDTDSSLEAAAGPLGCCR

For `COc1ccc(C(=O)Nc2cccc(C)c2N2CCC3(CC2)OCCO3)o1`, the pIC50 (in general, the negative decadic logarithm of the IC50, by convention in mol/L) in assay [1] was 6.21; in assay [2] it was 6.35.
Consider `CN1CCN(c2c(Cl)cccc2NC(=O)c2ccc(Br)o2)CC1`, for which the inhibition result in assay [3] is “inactive”. The values for the pIC50 in assay [1] and in assay [2] were 5.92 and 6.44, respectively.
For the compound `C=CCN1CCN(c2c(Cl)cccc2NC(=O)c2ccno2)CC1`, the pIC50 in assay [1] was 5.30.
Take `C=CCN1CCN(c2c(NC(=O)c3ccc(Br)o3)cccc2C(F)(F)F)CC1`: the inhibition result in assay [3] was “inactive”. For the same compound, the pIC50 in assay [1] and in assay [2] was < 4.70 in each case.
`Cc1cccc(NC(=O)c2ccc(C#N)o2)c1N1CCC2(CC1)OCCO2`: the negative logarithm of the IC50 (pIC50) in assay [1] is 6.68; in assay [2], 6.64.
For `CCCN1CCN(c2c(Cl)cccc2NC(=O)c2ccc(Br)o2)CC1`, the inhibition result in assay [3] was “inactive”. The pIC50 is 6.05 in assay [1] and 6.20 in assay [2].
For the compound `CCN1CCN(c2c(Cl)cccc2NC(=O)c2ccc(Br)o2)CC1`, the figures for the pIC50 in assay [3] and in assay [2] were < 4.70 and 6.31, respectively.
As to `C=CCN1CCN(c2c(Cl)cccc2NC(=O)c2cnc(Br)s2)CC1`, the pIC50 in assay [1] was 6.51; in assay [2], 6.48.
On the same counts, the results for `C=CCN1CCN(c2c(Cl)cccc2NC(=O)c2ncccn2)CC1` are < 4.70 and < 4.70.
For the compound `Cc1cccc(NC(=O)c2ccc(Cl)o2)c1N1CCC2(CC1)OCCO2`, the values for the negative logarithm of the IC50 (pIC50) in assay [1] and in assay [2] were 7.10 and 7.40, respectively.
As to `Cc1cccc(NC(=O)c2ccc(Cc3ccccc3)o2)c1N1CCC2(CC1)OCCO2`, the pIC50 in assay [1] is 5.32; in assay [2], 5.49.
On the same counts, the results for `Cc1cccc(NC(=O)c2ccc(C(F)F)o2)c1N1CCC2(CC1)OCCO2` are 6.46 and 6.59.
As for `O=C(Nc1cccc(Cl)c1N1CCNCC1)c1ccc(Br)o1`, the inhibition result in assay [3] is “inactive”. In addition, the pIC50 in assay [1] is 5.00; in assay [2] it was 5.39.
In the case of `C=CCN1CCN(c2c(NC(=O)c3ccc(Br)o3)cccc2Nc2ccccc2)CC1`, the inhibition result in assay [3] is “inactive”. Further, the pIC50 in assay [1] and in assay [2] was < 4.70 in each case.
As for `C=CCN1CCN(c2c(Br)cccc2NC(=O)c2ccc(Br)o2)CC1`, the inhibition result in assay [3] was “inactive”. The pIC50 in assay [1] and in assay [2] was < 4.70 in each case.
Take `C=CCN1CCN(c2c(Cl)cccc2NC(=O)c2nc(Br)cs2)CC1`: the pIC50 in assay [1] and in assay [2] was 5.74 throughout.
Turning to `CC(=O)Nc1ccc(C(=O)Nc2cccc(C)c2N2CCC3(CC2)OCCO3)o1`, the figures for the pIC50 in assay [1] and in assay [2] were 4.96 and 5.24, respectively.
Regarding `CC#Cc1ccc(C(=O)Nc2cccc(C)c2N2CCC3(CC2)OCCO3)o1`, the pIC50 in assay [1] and in assay [2] was 6.96 each time.
Consider `C=CCN1CCN(c2c(Cl)cccc2NC(=O)c2csc(C)n2)CC1`, for which, in assay [1], the pIC50 was 5.24.
For the compound `CCc1ccc(C(=O)Nc2cccc(C)c2N2CCC3(CC2)OCCO3)o1`, the pIC50 in assay [1] is 6.00; in assay [2] it was 5.85.
For `C=C(C)CN1CCN(c2c(Cl)cccc2NC(=O)c2ccc(Br)o2)CC1`, in assay [3], the inhibition result is “inactive”. Further, the pIC50 is 6.27 in assay [1], 6.40 in assay [2] and 5.48 in assay [4].
On to `C=CCN1CCN(c2c(Cl)cccc2NC(=O)c2cccc(Br)n2)CC1`, for which, in assay [1], the pIC50 is 5.70.
`O=C(Nc1cccc(Cl)c1N1CCN(c2ccccn2)CC1)c1ccc(Br)o1`: the inhibition result in assay [3] was “inactive”. The pIC50 in assay [1] is 6.00; in assay [2], 5.92.
Turning to `C=CCN1CCN(c2c(Cl)cccc2NC(=O)c2cccc(C)n2)CC1`, the pIC50 in assay [1] is 5.70; in assay [2], 5.74.
For the compound `C=CCN1CCN(c2c(Cl)cccc2NC(=O)c2ccc(C#N)cn2)CC1`, the pIC50 in assay [1] and in assay [2] was < 4.70 in each case.
For `C#CCN1CCN(c2c(Cl)cccc2NC(=O)c2ccc(Br)o2)CC1`, in assay [3], the inhibition entry was “inactive”. In assay [2], the negative-log IC50 (pIC50) is 6.85.
As to `Cc1cccc(NC(=O)c2ccc(Br)o2)c1N1CCC2(CC1)OCCO2`, the pIC50 is 7.22 in assay [1] and 7.05 in assay [2].
Turning to `C=CCN1CCN(c2c(Cl)cccc2NC(=O)c2ccc(Br)o2)CC1`, the inhibition entry in assay [3] was “inactive”. In addition, the figures for the pIC50 in assay [1] and in assay [2] were 6.48 and 6.62, respectively.
On the same counts, the results for `CC(=O)N1CCN(c2c(Cl)cccc2NC(=O)c2ccc(Br)o2)CC1` are “inactive”, 6.09 and 6.22.
On to `C=CCN1CCN(c2c(Cl)cccc2NC(=O)c2cccc(Br)c2)CC1`, for which the pIC50 in assay [1] is 5.19; in assay [2] it was 5.15.
Take `O=C(Nc1cccc(Cl)c1N1CCN(CCc2ccccc2)CC1)c1ccc(Br)o1`: the inhibition entry in assay [3] was “inactive”. Moreover, the values for the pIC50 in assay [1] and in assay [2] were 5.85 and 6.05, respectively.
In the case of `Cc1cccc(NC(=O)c2ccc(Nc3ccccc3)o2)c1N1CCC2(CC1)OCCO2`, the pIC50 in assay [1] and in assay [2] was < 4.70 each time.
`C=CCN1CCN(c2c(NC(=O)c3ccc(Br)o3)cccc2-c2ccccc2)CC1`: the inhibition entry in assay [3] is “inactive”. Moreover, the pIC50 in assay [1] and in assay [2] was < 4.70 throughout.
In the case of `CC(C)N1CCN(c2c(Cl)cccc2NC(=O)c2ccc(Br)o2)CC1`, the inhibition entry in assay [3] was “inactive”. In addition, the values for the pIC50 in assay [1] and in assay [2] were 5.66 and 5.82, respectively.
`O=C(Nc1cccc(Cl)c1N1CCN(Cc2ccccc2)CC1)c1ccc(Br)o1`: the inhibition result in assay [3] was “inactive”. Further, the pIC50 in assay [1] was 5.96; in assay [2], 6.06.
For the compound `Cc1ccc(C(=O)Nc2cccc(C)c2N2CCC3(CC2)OCCO3)o1`, the values for the pIC50 in assay [1] and in assay [2] were 6.28 and 6.48, respectively.
For `O=C(Nc1cccc(Cl)c1N1CCN(C2CC2)CC1)c1ccc(Br)o1`, the inhibition result in assay [3] is “inactive”. Besides, the negative-log IC50 (pIC50) in assay [1] was 6.02; in assay [2], 6.74.
For the compound `C=CCN1CCN(c2c(Cl)cccc2NC(=O)c2ccc[nH]2)CC1`, the pIC50 was 5.05 in assay [1] and 5.35 in assay [2].
Consider `C=CCN1CCN(c2c(Cl)cccc2NC(=O)c2cscn2)CC1`, for which, in assay [1], the pIC50 is 5.64.
For `Cc1cccc(NC(=O)c2ccc(F)o2)c1N1CCC2(CC1)OCCO2`, the results for the pIC50 in assay [1] and in assay [2] were 6.39 and 6.68, respectively.
As for `O=C(Nc1cccc(Cl)c1N1CCN(C(=O)C(F)(F)F)CC1)c1ccc(Br)o1`, in assay [3], the inhibition result was “inactive”. Moreover, the pIC50 in assay [1] and in assay [2] was < 4.70 each time.
Regarding `O=C(Nc1cccc(Cl)c1N1CCN(Cc2ccco2)CC1)c1ccc(Br)o1`, the inhibition entry in assay [3] was “inactive”. Also, the results for the pIC50 in assay [1] and in assay [2] were 6.60 and 6.57, respectively.
For the compound `CC(C)(C)OC(=O)N1CCN(c2c(Cl)cccc2NC(=O)c2ccc(Br)o2)CC1`, the inhibition entry in assay [3] was “inactive”. Moreover, the pIC50 is < 4.70 in assay [1] and 5.20 in assay [2].
On the same counts, the results for `C=CCN1CCN(c2c(C)cccc2NC(=O)c2ccc(Br)o2)CC1` are “inactive”, 6.70 and 6.74.
`C#CCN1CCN(c2c(F)cccc2NC(=O)c2ccc(Br)o2)CC1`: in assay [3], the inhibition entry is “inactive”. Further, the pIC50 in assay [1] was 6.54; in assay [2], 6.96.
